Source: PMC9314948 (Diabetes, Obesity & Metabolism, 2022)
Several values for one entry are separate records, joined by “and”; a condition that tells them apart may be missing. Identical values can stand only once.

Experiments:
[1] = Study A: accumulation of plasma bremelanotide concentration; type: in vivo, human; details: plasma 1 h after first dose of the day, SC 3 times daily
In short: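 Day 1 doses are 1.25 mg then 1.0 mg twice; later days are 2.5 mg then 2.0 mg twice. Plasma is sampled 1 h after the first daily dose on days 2, 8 and 15. Day 8/day 2 and day 15/day 2 ratios are computed, with accumulation defined as mean ratio 95% CI >1.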

murine model = details: ref Palatin Technologies, Inc. data on file; cited from earlier work
obese women [2] = experiment: Study B: caloric intake and body weight; type: in vivo, human
In short: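 Double-blind crossover in inpatient obese women with six randomized sequences of three 4-day regimens separated by 5-day washouts: placebo/placebo, 2.5/2.0 mg, or 2.5 mg/placebo, given SC 1 h before breakfast and lunch. Meals are weighed before and after eating, and snacks are allowed 18:00-midnight. Subjects are weighed each morning before breakfast in underwear or scrubs. ITT analysis uses MMRM for intake and ANCOVA for weight change, with two-sided p.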

[3] = Study B: pharmacokinetics of SC bremelanotide; type: in vivo, human; details: mean ± SD; for Cavg (D1) / Cmax (D1) / Cavg / RACC3.5 (ratio of day 4/day 1 concentrations 3.5 h postdose) / Tmax / Cmax: Study B; for Cmax (D1) / AUC(0-t) / Cmax: plasma; for Cavg: full dosing interval; for AUC(0-t): AUC0−3.5, Study B
In short: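 A further sample is taken on day 4 at 3.5 h postdose. Plasma levels are measured by HPLC-MS/MS and analysed non-compartmentally. RACC3.5 is the day 4/day 1 ratio at 3.5 h postdose.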

obese women [4] = experiment: Study A: body weight, caloric intake and waist circumference; type: in vivo, human; details: not significant vs placebo (1.24%)
obese women [5] = experiment: Study B: adverse events; type: in vivo, human
In short: (§1)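 Treatment-emergent AEs, including SAEs, are recorded throughout both inpatient placebo-controlled, double-blind SC trials in premenopausal obese women, alongside vital signs, ECG, clinical laboratory tests and physical examination. The safety population is all randomized subjects given ≥1 dose.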

obese women [6] = experiment: Study A: adverse events; type: in vivo, human; details: across Study A and Study B, subjects receiving bremelanotide
In short: as §1

obese women [7] = experiment: Study A: blood pressure; type: in vivo, human; details: over the course of the study, also seen with placebo
In short: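 Study A, three-times-daily SC dosing for 15 days. Blood pressure is taken at screening, on the 2 days before dosing, on the day after dosing, and 15 min predose and 1 h postdose at each dose on days 1-15, with subjects seated ≥5 min. Continuation requires systolic <155 and diastolic <95 mmHg. Post- vs predose changes are summarized descriptively by visit and treatment.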

rat model = details: ref Palatin Technologies, Inc. data on file; cited from earlier work
obese women [8] = experiment: Study B: blood pressure withdrawal criteria; type: in vivo, human; details: 2.5 mg/2.0 mg dosing regimen
In short: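 Crossover regimen of 2.5 mg SC 1 h before breakfast and 2.0 mg 1 h before lunch over a 4-day period. Blood pressure is measured daily pre- and postdose after ≥5 min seated. Subjects are withdrawn unless systolic <155 mmHg and diastolic <95 mmHg at all assessments.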

[9] = once-daily (2.5 mg/0 mg) SC, dose 1, n = 17-22
[10] = once-daily (2.5 mg/0 mg) SC, n = 17-22
[11] = twice-daily (2.5 mg/2.0 mg) SC, dose 1, n = 19-20
[12] = twice-daily (2.5 mg/2.0 mg) SC, n = 19-20
[13] = human, in vivo, sc, once-daily (2.5 mg/0 mg) SC, n = 17-22
[14] = human, in vivo, sc, twice-daily (2.5 mg/2.0 mg) SC, n = 19-20
[15] = once-daily (2.5 mg/0 mg) SC, 4-day period, n = 22
[16] = twice-daily (2.5 mg/2.0 mg) SC, 4-day period, n = 20

Question: What does the source list for CCCC[C@H](NC(C)=O)C(=O)N[C@H]1CC(=O)NCCCC[C@@H](C(=O)O)NC(=O)[C@H](Cc2c[nH]c3ccccc23)NC(=O)[C@H](CCCNC(=N)N)NC(=O)[C@@H](Cc2ccccc2)NC(=O)[C@H](Cc2c[nH]cn2)NC1=O [bremelanotide]?
Answer: Mean ratio of day 8/day 2 bremelanotide concentrations [1]: 1.0; Mean ratio of day 15/day 2 bremelanotide concentrations [1]: 1.1; Body weight (murine model): reduced; Food intake (murine model): reduced; Daily caloric intake versus placebo (obese women [2]; once or twice daily, all four treatment days, p < 0.001): significantly lower; Weight loss after 4 days versus placebo (obese women [2]; once-daily (2.5 mg/0 mg) SC, p = .0805): numerically greater than weight loss observed in placebo‐treated subjects, but the difference did not reach statistical significance; Mean weight loss from baseline after 4 days (obese women [2]; twice-daily (2.5 mg/2.0 mg) SC, ITT, placebo 0.9 kg, p < .001): 1.7 kg; Cavg (D1) [3, 9]: 51.6 ± 10.1 ng/mL; Cmax (D1) [3, 9]: 75.1 ± 16.1 ng/mL; Cavg [3, 10]: 25.2 ± 4.7 ng/mL; RACC3.5 (ratio of day 4/day 1 concentrations 3.5 h postdose) [3, 10]: 1.0 ± 0.3; Tmax [3, 10]: 1.0 ± 0.3 h; Cavg (D1) [3, 11]: 50.2 ± 9.4 ng/mL; Cmax (D1) [3, 11]: 75.2 ± 16.3 ng/mL; Cavg [3, 12]: 41.7 ± 9.3 ng/mL; RACC3.5 (ratio of day 4/day 1 concentrations 3.5 h postdose) [3, 12]: 1.0 and 1.0 ± 0.1; AUC(0-t) [3, 13]: 181 ± 35.4 ng·h/mL; AUC(0-t) [3, 14]: 176 ± 32.6 ng·h/mL; Cmax [3, 13]: 75.1 ± 16.1 ng/mL; Cmax [3, 14]: 83.8 ± 15.6 ng/mL; Tmax ([3]; human, in vivo, sc, t max (D1), once-daily (2.5 mg/0 mg) SC, dose 1, n = 17-22): 1 ± 0.3 h; Tmax ([3]; human, in vivo, sc, t max (D1), twice-daily (2.5 mg/2.0 mg) SC, dose 1, n = 19-20): 0.9 ± 0.4 h; Tmax ([3]; human, in vivo, sc, t max, twice-daily (2.5 mg/2.0 mg) SC, n = 19-20): 3.3 ± 2 h; Mean decrease in waist circumference from baseline to day 16 (obese women [4]): 1.63%; AE leading to treatment discontinuation: Nausea (obese women [5]; [15]): 1 (4.5) n (%); AE leading to treatment discontinuation: Vomiting (obese women [5]; [15]): 1 (4.5) n (%); AE: Decreased appetite (obese women [5]; [15]): 2 (9.1) n (%); AE: Ephelides (obese women [5]; [15]): 0 n (%); AE: Feeling hot (obese women [5]; [15]): 2 (9.1) n (%); AE: Flatulence (obese women [5]; [15]): 1 (4.5) n (%); AE: Flushing (obese women [5]; [15]): 4 (18.2) n (%); AE: Headache (obese women [5]; [15]): 2 (9.1) n (%); AE: Injection site erythema (obese women [5]; [15]): 9 (40.9) n (%); AE: Injection site pain (obese women [5]; [15]): 7 (31.8) n (%); AE: Injection site pruritus (obese women [5]; [15]): 2 (9.1) n (%); AE: Injection site reaction (obese women [5]; [15]): 16 (72.7) n (%); AE: Injection site swelling (obese women [5]; [15]): 2 (9.1) n (%); AE: Libido increased (obese women [5]; [15]): 3 (13.6) n (%); AE: Nausea (obese women [5]; [15]): 4 (18.2) n (%); AE: Pigmentation disorder (obese women [5]; [15]): 6 (27.3) n (%); AE: Procedural dizziness (obese women [5]; [15]): 2 (9.1) n (%); AE: Skin hyperpigmentation (obese women [5]; [15]): 0 n (%); AE: Vessel puncture site haemorrhage (obese women [5]; [15]): 0 n (%); Subjects experiencing an AE leading to treatment discontinuation (obese women [5]; [15]): 2 (9.1) n (%); Subjects experiencing ≥1 AE (obese women [5]; [15]): 21 (95.5) n (%); Subjects experiencing ≥1 AE: Mild (obese women [5]; [15]): 21 (95.5) n (%); Subjects experiencing ≥1 AE: Moderate (obese women [5]; [15]): 4 (18.2) n (%); Subjects experiencing ≥1 AE: Severe (obese women [5]; [15]): 0 n (%); Subjects experiencing ≥1 treatment‐related AE (obese women [5]; [15]): 21 (95.5) n (%); Treatment‐related AE: Decreased appetite (obese women [5]; [15]): 2 (9.1) n (%); Treatment‐related AE: Ephelides (obese women [5]; [15]): 0 n (%); Treatment‐related AE: Feeling hot (obese women [5]; [15]): 2 (9.1) n (%); Treatment‐related AE: Flatulence (obese women [5]; [15]): 1 (4.5) n (%); Treatment‐related AE: Flushing (obese women [5]; [15]): 4 (18.2) n (%); Treatment‐related AE: Headache (obese women [5]; [15]): 2 (9.1) n (%); Treatment‐related AE: Injection site erythema (obese women [5]; [15]): 9 (40.9) n (%); Treatment‐related AE: Injection site pain (obese women [5]; [15]): 7 (31.8) n (%); Treatment‐related AE: Injection site pruritus (obese women [5]; [15]): 2 (9.1) n (%); Treatment‐related AE: Injection site reaction (obese women [5]; [15]): 16 (72.7) n (%); Treatment‐related AE: Injection site swelling (obese women [5]; [15]): 2 (9.1) n (%); Treatment‐related AE: Libido increased (obese women [5]; [15]): 3 (13.6) n (%); Treatment‐related AE: Nausea (obese women [5]; [15]): 4 (18.2) n (%); Treatment‐related AE: Pigmentation disorder (obese women [5]; [15]): 6 (27.3) n (%); Treatment‐related AE: Skin hyperpigmentation (obese women [5]; [15]): 0 n (%); Number of SAEs reported (in a single subject) (obese women [5]; once-daily bremelanotide, nausea, vomiting, hypersensitivity, dizziness, headache): Five; AE leading to treatment discontinuation: Vomiting (obese women [5]; [16]): 1 (5.0) n (%); AE: Decreased appetite (obese women [5]; [16]): 0 n (%); AE: Ephelides (obese women [5]; [16]): 2 (10.0) n (%); AE: Feeling hot (obese women [5]; [16]): 0 n (%); AE: Flatulence (obese women [5]; [16]): 3 (15.0) n (%); AE: Flushing (obese women [5]; [16]): 3 (15.0) n (%); AE: Headache (obese women [5]; [16]): 4 (20.0) n (%); AE: Injection site erythema (obese women [5]; [16]): 5 (25.0) n (%); AE: Injection site pain (obese women [5]; [16]): 8 (40.0) n (%); AE: Injection site pruritus (obese women [5]; [16]): 3 (15.0) n (%); AE: Injection site reaction (obese women [5]; [16]): 20 (100) n (%); AE: Injection site swelling (obese women [5]; [16]): 2 (10.0) n (%); AE: Libido increased (obese women [5]; [16]): 2 (10.0) n (%); AE: Nausea (obese women [5]; [16]): 4 (20.0) n (%); AE: Pigmentation disorder (obese women [5]; [16]): 2 (10.0) n (%); AE: Procedural dizziness (obese women [5]; [16]): 0 n (%); AE: Skin hyperpigmentation (obese women [5]; [16]): 3 (15.0) n (%); AE: Vessel puncture site haemorrhage (obese women [5]; [16]): 2 (10.0) n (%); Subjects experiencing an AE leading to treatment discontinuation (obese women [5]; [16]): 1 (5.0) n (%); Subjects experiencing ≥1 AE (obese women [5]; [16]): 20 (100) n (%); Subjects experiencing ≥1 AE: Mild (obese women [5]; [16]): 20 (100) n (%); Subjects experiencing ≥1 AE: Moderate (obese women [5]; [16]): 1 (5.0) n (%); Subjects experiencing ≥1 AE: Severe (obese women [5]; [16]): 0 n (%); Subjects experiencing ≥1 SAE (obese women [5]; [16]): 0; Subjects experiencing ≥1 treatment‐related AE (obese women [5]; [16]): 20 (100) n (%); Treatment‐related AE: Decreased appetite (obese women [5]; [16]): 0 n (%); Treatment‐related AE: Ephelides (obese women [5]; [16]): 2 (10.0) n (%); Treatment‐related AE: Feeling hot (obese women [5]; [16]): 0 n (%); Treatment‐related AE: Flatulence (obese women [5]; [16]): 2 (10.0) n (%); Treatment‐related AE: Flushing (obese women [5]; [16]): 3 (15.0) n (%); Treatment‐related AE: Headache (obese women [5]; [16]): 3 (15.0) n (%); Treatment‐related AE: Injection site erythema (obese women [5]; [16]): 5 (25.0) n (%); Treatment‐related AE: Injection site pain (obese women [5]; [16]): 8 (40.0) n (%); Treatment‐related AE: Injection site pruritus (obese women [5]; [16]): 3 (15.0) n (%); Treatment‐related AE: Injection site reaction (obese women [5]; [16]): 20 (100.0) n (%); Treatment‐related AE: Injection site swelling (obese women [5]; [16]): 2 (10.0) n (%); Treatment‐related AE: Libido increased (obese women [5]; [16]): 2 (10.0) n (%); Treatment‐related AE: Nausea (obese women [5]; [16]): 3 (15.0) n (%); Treatment‐related AE: Pigmentation disorder (obese women [5]; [16]): 2 (10.0) n (%); Treatment‐related AE: Skin hyperpigmentation (obese women [5]; [16]): 3 (15.0) n (%); Subjects experiencing nausea (obese women [6]): 18% to 30; Decrease from baseline in mean systolic blood pressure (obese women [7]): < 10%; Body weight (rat model): reduced; Food intake (rat model): reduced; Subjects withdrawn while receiving the regimen (obese women [8]): No subjects
